Test results taken from ChEMBL document CHEMBL3091418, “Discovery of a novel activator of 5-lipoxygenase from an anacardic acid derived compound collection” (Bioorg Med Chem, 2013).
Active and inactive are the calls of the source. The rule behind the calls is not given here.

Key:
[1] = molecular target: T1, Prostaglandin G/H synthase 2 (Homo sapiens) (UniProt P35354); assay: Inhibition of human COX2 using arachidonic acid as substrate assessed as formation of TMPD at 50 uM incubated for 5 mins prior to substrate addition measured after 5 mins by spectrophotometry
T1 sequence (whole entry): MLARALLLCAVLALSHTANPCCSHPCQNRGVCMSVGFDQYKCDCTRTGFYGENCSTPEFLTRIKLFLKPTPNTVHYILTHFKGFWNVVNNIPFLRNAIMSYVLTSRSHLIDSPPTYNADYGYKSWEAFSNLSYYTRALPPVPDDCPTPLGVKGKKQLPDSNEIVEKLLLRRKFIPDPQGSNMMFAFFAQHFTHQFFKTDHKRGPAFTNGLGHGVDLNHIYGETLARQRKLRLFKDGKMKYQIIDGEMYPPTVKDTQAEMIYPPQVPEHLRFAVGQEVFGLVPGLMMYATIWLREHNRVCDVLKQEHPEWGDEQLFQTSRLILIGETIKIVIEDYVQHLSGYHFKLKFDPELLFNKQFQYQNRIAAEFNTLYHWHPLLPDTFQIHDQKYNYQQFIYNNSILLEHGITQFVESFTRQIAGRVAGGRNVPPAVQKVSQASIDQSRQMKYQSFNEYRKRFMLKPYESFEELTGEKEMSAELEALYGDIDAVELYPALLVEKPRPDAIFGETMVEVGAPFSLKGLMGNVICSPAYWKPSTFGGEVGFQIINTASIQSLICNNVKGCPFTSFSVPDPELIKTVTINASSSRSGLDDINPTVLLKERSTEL
How it was run: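 Human recombinant COX-2 (1:1000) in 0.1 M Tris pH 8.0 with hematin, pre-incubated 5 min at room temperature with 50 μM compound. TMPD and arachidonic acid then added and incubated 5 min at room temperature. Oxidized TMPD read at 550 nm. Controls: DMSO (100%) and no arachidonic acid. Triplicate, mean ± SD.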

[2] = molecular target: T2, Polyunsaturated fatty acid 5-lipoxygenase (Homo sapiens) (UniProt P09917); assay: Inhibition of human 5-LOX using lionleic acid as substrate assessed as formation of 13-HPOD at 50 uM incubated for 10 mins prior to substrate addition measured after 10 secs by UV absorbance assay
T2 sequence (whole entry): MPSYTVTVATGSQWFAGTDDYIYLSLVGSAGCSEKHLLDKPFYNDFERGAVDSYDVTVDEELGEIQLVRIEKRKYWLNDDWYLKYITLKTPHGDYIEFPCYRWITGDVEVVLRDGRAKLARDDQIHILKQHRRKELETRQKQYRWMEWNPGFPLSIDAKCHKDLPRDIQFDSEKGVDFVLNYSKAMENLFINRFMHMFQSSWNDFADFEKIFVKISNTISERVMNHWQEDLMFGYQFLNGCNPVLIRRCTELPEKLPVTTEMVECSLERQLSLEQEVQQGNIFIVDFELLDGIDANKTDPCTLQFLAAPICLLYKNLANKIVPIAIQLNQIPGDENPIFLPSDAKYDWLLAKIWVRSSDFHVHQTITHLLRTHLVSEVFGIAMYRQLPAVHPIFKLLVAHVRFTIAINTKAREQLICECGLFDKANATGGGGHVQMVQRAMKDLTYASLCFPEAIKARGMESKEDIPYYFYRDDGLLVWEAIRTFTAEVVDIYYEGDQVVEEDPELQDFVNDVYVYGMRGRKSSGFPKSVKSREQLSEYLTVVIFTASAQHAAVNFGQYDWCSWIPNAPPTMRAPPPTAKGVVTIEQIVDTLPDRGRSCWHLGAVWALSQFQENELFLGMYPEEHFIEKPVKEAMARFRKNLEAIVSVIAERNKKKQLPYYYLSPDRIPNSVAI
How it was run: (§1)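 Recombinant human 5-LOX (1:4000 dilution) in 50 mM Tris pH 7.5 with 2 mM EDTA, 2 mM CaCl2 and ATP, pre-incubated 10 min at room temperature with 50 μM compound (DMSO stock diluted in buffer). Linoleic acid (100 μM final) then added. Conjugated-diene HPOD formation read at 234 nm over 20 min, starting after 10 s mixing. Activity given relative to DMSO control (100%) and no-enzyme blank (0%). Triplicate.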

[3] = Critical micelle concentration of the compound in 50 mM Tris buffer containing 2 mM EDTA, 2 mM CaCl2 at pH 7.5 at 19 degC; format: ADME
How it was run: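 Surface tension measured across a range of compound concentrations in the 5-LOX assay buffer at room temperature (19 °C) and plotted against log concentration. The CMC was read from this plot.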

[4] = molecular target: T2, Polyunsaturated fatty acid 5-lipoxygenase (Homo sapiens); assay: Modulation of human 5-LOX using arachidonic acid as substrate at 50 uM
How it was run: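 Human 5-LOX in Tris pH 7.5 buffer with EDTA and CaCl2, pre-incubated 10 min with 50 μM compound. Substrate was arachidonic acid, 100 μM final. Residual activity measured by UV absorbance of conjugated diene product, relative to an uninhibited control.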

[5] = molecular target: T3, Polyunsaturated fatty acid 5-lipoxygenase (Homo sapiens, UniProt P09917); assay: Binding affinity to human 5-LOX-linoleic acid complex
T3 sequence (P09917 whole entry): T2 sequence (whole entry)
How it was run: (§2)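 Human 5-LOX in 50 mM Tris pH 7.5 with 2 mM EDTA and 2 mM CaCl2, pre-incubated 10 min at room temperature with the modulator at fixed 0–50 μM. Linoleic acid was varied 37.5–300 μM with ATP at 100 μM. Initial rates came from the 234 nm diene absorbance, in triplicate. Dissociation constants for free and substrate-bound enzyme were derived by Lineweaver-Burk slope/intercept re-plots.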

[6] = molecular target: T3, Polyunsaturated fatty acid 5-lipoxygenase; assay: Binding affinity to human 5-LOX using linoleic acid as substrate; how it was run: as §2
[7] = molecular target: T2, Polyunsaturated fatty acid 5-lipoxygenase (Homo sapiens); assay: Modulation of human 5-LOX using linoleic acid as substrate at 50 uM; how it was run: as §1
[8] = Critical micelle concentration of the compound in 50 mM Tris buffer with 2 mM EDTA and 2 mM CaCl2 at pH 7.5 at 19 degC
[9] = molecular target: T2, Polyunsaturated fatty acid 5-lipoxygenase (Homo sapiens); assay: Binding affinity to human 5-LOX using linoleic acid as substrate by Lineweaver-Burk plot analysis
[10] = molecular target: T2, Polyunsaturated fatty acid 5-lipoxygenase (Homo sapiens); assay: Activation of human 5-LOX using lionleic acid as substrate assessed as formation of 13-HPOD at 50 uM incubated for 10 mins prior to substrate addition measured after 10 secs by UV absorbance assay; how it was run: as §1
[11] = molecular target: T2, Polyunsaturated fatty acid 5-lipoxygenase (Homo sapiens); assay: Non-competitive activation of human 5-LOX using linoleic acid as substrate assessed as increase in Vmax (app) at 12.5 to 25 uM by Lineweaver-Burk plot analysis in presence of ATP
How it was run: (§3)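 Human 5-LOX, UV assay at 234 nm as in screening. Initial velocities measured with ATP varied over 12.5–200 μM, linoleic acid fixed at 100 μM, and activator at 0, 12.5 or 25 μM. Vmax(app) and Km(app) obtained from Michaelis-Menten and Lineweaver-Burk plots. Triplicate.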

[12] = molecular target: T2, Polyunsaturated fatty acid 5-lipoxygenase (Homo sapiens); assay: Binding affinity to human 5-LOX-linoleic acid complex at <10 uM by Lineweaver-Burk plot analysis relative to human 5-LOX
[13] = molecular target: T2, Polyunsaturated fatty acid 5-lipoxygenase (Homo sapiens); assay: Binding affinity to human 5-LOX-linoleic acid complex by Lineweaver-Burk plot analysis
[14] = molecular target: T2, Polyunsaturated fatty acid 5-lipoxygenase (Homo sapiens); assay: Non-essential mixed type activation of human 5-LOX assessed as increase in Vmax (app) at 12.5 to 25 uM by Michaelis-Menten/ Lineweaver-Burk plot analysis in presence of linoleic acid
How it was run: (§4)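 Human 5-LOX, conjugated diene read at 234 nm (ε = 25000 M−1cm−1). ATP fixed at 100 μM, linoleic acid varied over 37.5–300 μM, activator at 0, 12.5 or 25 μM. Km(app) and Vmax(app) taken from Michaelis-Menten and Lineweaver-Burk plots. Triplicate, mean ± SD.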

[15] = molecular target: T2, Polyunsaturated fatty acid 5-lipoxygenase (Homo sapiens); assay: Activation of human 5-LOX using lionleic acid as substrate assessed as formation of 13-HPOD incubated for 10 mins prior to substrate addition measured after 10 secs by UV absorbance assay; how it was run: as §1
[16] = molecular target: T2, Polyunsaturated fatty acid 5-lipoxygenase (Homo sapiens); assay: Non-competitive activation of human 5-LOX using linoleic acid as substrate assessed as increase in Vmax (app) at 12.5 to 25 uM by Michaelis-Menten equation analysis in presence of ATP; how it was run: as §3
[17] = molecular target: T2, Polyunsaturated fatty acid 5-lipoxygenase (Homo sapiens); assay: Non-essential mixed type activation of human 5-LOX assessed as decrease in Km (app) at 12.5 to 25 uM by Michaelis-Menten/ Lineweaver-Burk plot analysis in presence of lonoleic acid; how it was run: as §4

SMILES	inhibition [1]	inhibition [2]	further results
CCCCCCCCCCCCCCOc1cccc(O)c1C(=O)O	< 50%		
CCCCCCCCCCCCCCCc1cccc(O)c1C(=O)O	< 50%	Active	
CCCCCCCCCOc1cccc(COc2cccc(O)c2C(=O)O)c1	< 50%		
CCCCCCCCCOc1ccc(COc2cccc(O)c2C(=O)O)cc1	< 50%	inactive	
CC(C)CCCC(C)CCOc1ccc(COc2cccc(O)c2C(=O)[O-])cc1.[K+] (configuration not stated)	< 50%	50%	CMC [3]: 395 µM; Activity [4]: inactive; Ki [5]: 140 µM; Ki [6]: 70.3 µM; Activity [7]: Active
CCCCCCCCCOc1cccc(O)c1C(=O)O	< 50%		
Oc1ccccc1-c1nc2ccccc2o1	50%	inactive	
CCCCC/C=C\C/C=C\CCCCCCCC(=O)O [LINOLEIC ACID]			CMC [8]: 185 µM
CCCCCc1cccc(O)c1C(=O)O	< 50%	Active	
CCCCCOc1ccc(COc2cccc(O)c2C(=O)[O-])cc1.[K+]	< 50%		Ka [9]: 8.65 µM; Activity [10]: Active; Activity [11]: Active; fold change (FC) [12]: 50; Ka [13]: 380 nM; Activity [14]: Active; CMC [3]: 628 µM; Activity [4]: inactive; Activity [15]: Dose-dependent effect; Activity [16]: Active; Activity [17]: Active; Activity [7]: Active
CCCCCCCOc1cccc(COc2cccc(O)c2C(=O)O)c1	< 50%		
CCCCCCCCCCc1cccc(O)c1C(=O)O	< 50%	Active	

Further lines, with some results ahead:

inhibition [1]	inhibition [2]	SMILES	further results
< 50%		CCCCCCCc1ccc(CCc2cccc(O)c2C(=O)O)cc1	
< 50%		CCCCCCCCCCc1ccc(CCc2cc(O)cc(O)c2C(=O)O)cc1	
< 50%		CCCCCCCc1ccc(CCc2cc(O)cc(O)c2C(=O)O)cc1	
< 50%	Active	CCCCCCCCCCCCCCCc1cc(O)cc(O)c1C(=O)O	
< 50%	inactive	CCCCCCCOc1ccc(COc2cccc(O)c2C(=O)O)cc1	
